Activity calls are given as the source filed them. The calls are words filed in the database; no cut-off is given here.
Experiments:
[1] = test system: Mus musculus; assay: Antiamnesic activity in mouse assessed as reversal of scopolamine-induced memory loss at 10 mg/kg, ip treated 20 mins before training session by passive avoidance test; format: functional, organism-based; design: dose 10 mg/kg
Method in brief: (§1)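 Step-through passive avoidance in mice: lit and dark compartments joined by a guillotine door. Entering the dark side drops the mouse 40 cm into 10 °C water, a non-painful punishment. Mice not entering within 60 s at training were excluded. Compound given ip at 1:10 dilution steps […], 20 min before training. Vehicle was saline or saline/DMSO 4:1. Scopolamine 1.5 mg/kg ip immediately after punishment. Retention tested next day. MED is the lowest dose reversing amnesia.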

[2] = organism: Mus musculus; assay: Toxicity in mouse assessed as motor coordination after 45 mins by rotarod test; format: organism-based; settings: in vivo, 0.75 h
Method in brief: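 Rota-rod: rod 30 cm long, 15 cm above the base, split into five sections, rotating at 16 rpm. Falls counted over 30 s. Mice with fewer than 3 or more than 6 falls in the pretest were rejected. Performance measured at pretest and 15, 30 and 45 min after test start. Compared with saline-treated mice.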

[3] = organism: Mus musculus; assay: Toxicity in mouse assessed as spontaneous motility and inspection activity after 5 mins by hole board test; format: organism-based; settings: in vivo
Method in brief: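 Hole-board: 40 cm square plane with 16 holes of 3 cm, arranged 4×4. Each mouse placed centrally and free to move for […]. Photocells counted locomotion (spontaneous motility) and hole exploration, both as counts in 5 min. Compared with saline-treated mice.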

[4] = organism: Mus musculus; assay: Effect on passive avoidance in mouse treated 20 mins before training session; format: functional; settings: read-out: MED
Method in brief: (§2)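 Same step-through passive avoidance without scopolamine. Punishment is a 40 cm fall into 10 °C water on entering the dark room. Mice not entering within 60 s at training were excluded. Compound given ip at 1:10 dilution steps, 20 min before training, in saline or saline/DMSO 4:1. Controls received an extra saline injection right after training. Latency to enter the dark room recorded at training and at next-day retention.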

[5] = test system: Mus musculus; assay: Antiamnesic activity in scopolamine-induced mouse assessed as latency time to enter dark room in retention session at 0.1 mg/kg, ip treated 20 mins before training session by passive avoidance test; format: functional; settings: route intraperitoneal; method in brief: as §1
[6] = test system: Mus musculus; assay: Antiamnesic activity in scopolamine-induced mouse assessed as latency time to enter dark room in training session at 0.1 mg/kg, ip treated 20 mins before training session by passive avoidance test; format: functional; settings: route intraperitoneal; method in brief: as §1
[7] = test system: Mus musculus; assay: Antiamnesic activity in ip dosed mouse assessed as reversal of scopolamine-induced memory loss treated 20 mins before training session by passive avoidance test; format: functional; settings: read-out: MED; method in brief: as §1
[8] = test system: Mus musculus; assay: Effect on passive avoidance in mouse assessed as latency time to enter dark room in training session at 1.0 mg/kg, ip treated 20 mins before training session; format: functional; settings: route intraperitoneal; method in brief: as §2
[9] = test system: Mus musculus; assay: Effect on passive avoidance in mouse assessed as latency time to enter dark room in retention session at 1.0 mg/kg, ip treated 20 mins before training session; format: functional; settings: route intraperitoneal; method in brief: as §2
[10] = test system: Mus musculus; assay: Effect on passive avoidance in mouse assessed as latency time to enter dark room in retention session at 10 mg/kg, ip treated 20 mins before training session; format: functional; settings: route intraperitoneal; method in brief: as §2
[11] = test system: Mus musculus; assay: Effect on passive avoidance in mouse assessed as latency time to enter dark room in training session at 10 mg/kg, ip treated 20 mins before training session; format: functional; settings: route intraperitoneal; method in brief: as §2
[12] = test system: Mus musculus; assay: Antiamnesic activity in scopolamine-induced mouse assessed as latency time to enter dark room in retention session at 1.0 mg/kg, ip treated 20 mins before training session by passive avoidance test; format: functional; settings: route intraperitoneal; method in brief: as §1
[13] = test system: Mus musculus; assay: Antiamnesic activity in scopolamine-induced mouse assessed as latency time to enter dark room in training session at 1.0 mg/kg, ip treated 20 mins before training session by passive avoidance test; format: functional; settings: route intraperitoneal; method in brief: as §1
[14] = test system: Mus musculus; assay: Effect on passive avoidance in mouse assessed as latency time to enter dark room in retention session at 0.01 mg/kg, ip treated 20 mins before training session; format: functional; settings: route intraperitoneal; method in brief: as §2
[15] = test system: Mus musculus; assay: Effect on passive avoidance in mouse assessed as latency time to enter dark room in training session at 0.01 mg/kg, ip treated 20 mins before training session; format: functional; settings: route intraperitoneal; method in brief: as §2
[16] = test system: Mus musculus; assay: Antiamnesic activity in scopolamine-induced mouse assessed as latency time to enter dark room in retention session at 10 mg/kg, ip treated 20 mins before training session by passive avoidance test; format: functional; settings: route intraperitoneal; method in brief: as §1
[17] = test system: Mus musculus; assay: Antiamnesic activity in scopolamine-induced mouse assessed as latency time to enter dark room in training session at 10 mg/kg, ip treated 20 mins before training session by passive avoidance test; format: functional; settings: route intraperitoneal; method in brief: as §1
[18] = test system: Mus musculus; assay: Antiamnesic activity in scopolamine-induced mouse assessed as latency time to enter dark room in retention session at 0.01 mg/kg, ip treated 20 mins before training session by passive avoidance test; format: functional; settings: route intraperitoneal; method in brief: as §1
[19] = test system: Mus musculus; assay: Antiamnesic activity in scopolamine-induced mouse assessed as latency time to enter dark room in training session at 0.01 mg/kg, ip treated 20 mins before training session by passive avoidance test; format: functional; settings: route intraperitoneal; method in brief: as §1
[20] = test system: Mus musculus; assay: Effect on passive avoidance in mouse assessed as latency time to enter dark room in retention session at 0.1 mg/kg, ip treated 20 mins before training session; format: functional; settings: route intraperitoneal; method in brief: as §2
[21] = test system: Mus musculus; assay: Effect on passive avoidance in mouse assessed as latency time to enter dark room in training session at 0.1 mg/kg, ip treated 20 mins before training session; format: functional; settings: route intraperitoneal; method in brief: as §2

Compound | Activity [1] | Activity [2] | Activity [3] | minimal effective dose [4] | minimal effective dose [7] | also measured
O=C(N[C@H]1CC[C@H](NS(=O)(=O)c2ccc(F)cc2)CC1)c1ccccc1 | inactive | Non-toxic | Non-toxic |  |  | 
CCC(=O)N1CCN2C(=O)c3ccccc3C2C1 (stereo not given) | inactive | Non-toxic | Non-toxic |  |  | 
CC(C)S(=O)(=O)Nc1ccc(N(C)S(=O)(=O)c2ccc(F)cc2)cc1 |  | Non-toxic | Non-toxic | 1 mg/kg | 0.1 mg/kg | Activity [5]: 103.6 s; Activity [6]: 20.2 s; Activity [8]: 26.2 s; Activity [9]: 149.8 s
CC(=O)N[C@H]1CC[C@H](NC(=O)c2ccccc2)CC1 | inactive | Non-toxic | Non-toxic |  |  | 
CCC(=O)N[C@H]1CC[C@@H](NC(=O)CC)CC1 |  | Non-toxic | Non-toxic | 10 mg/kg | 1 mg/kg | Activity [10]: 165.2 s; Activity [11]: 34.8 s; Activity [12]: 106.2 s; Activity [13]: 17.8 s
CC(C)S(=O)(=O)N1CCN2C(=O)CCC2C1 (stereo not given) |  | Non-toxic | Non-toxic | 10 mg/kg |  | Activity [10]: 61.5 s; Activity [11]: 13.6 s
O=C1c2ccccc2C2CN(S(=O)(=O)c3ccc(F)cc3)CCN12 (stereo not given) |  | Non-toxic | Non-toxic |  | 0.1 mg/kg | Activity [5]: 74.5 s; Activity [6]: 15.6 s
CC(=O)N[C@H]1CC[C@H](NS(=O)(=O)c2ccc(F)cc2)CC1 |  | Non-toxic | Non-toxic | 0.01 mg/kg | 10 mg/kg | Activity [14]: 52.8 s; Activity [15]: 19.2 s; Activity [16]: 26.3 s; Activity [17]: 17 s
CC(=O)Nc1ccc(NC(=O)c2ccccc2)cc1 | inactive | Non-toxic | Non-toxic |  |  | 
CC(=O)Nc1ccc(NS(=O)(=O)c2ccc(F)cc2)cc1 | inactive | Non-toxic | Non-toxic |  |  | 
CC(C)S(=O)(=O)N(C)c1ccc(NC(=O)c2ccccc2)cc1 |  | Non-toxic | Non-toxic |  | 0.01 mg/kg | Activity [18]: 66.7 s; Activity [19]: 20.6 s
CCC(=O)Nc1ccc(NS(=O)(=O)c2ccc(F)cc2)cc1 | inactive | Non-toxic | Non-toxic |  |  | 
CC(C)S(=O)(=O)N[C@H]1CC[C@H](NC(=O)c2ccccc2)CC1 | inactive | Non-toxic | Non-toxic |  |  | 
CCC(=O)N[C@H]1CC[C@@H](NS(=O)(=O)c2ccc(F)cc2)CC1 |  | Non-toxic | Non-toxic | 10 mg/kg | 0.1 mg/kg | Activity [10]: 162.9 s; Activity [11]: 25.3 s; Activity [5]: 89.1 s; Activity [6]: 16.8 s
O=C(Nc1ccc(NS(=O)(=O)c2ccc(F)cc2)cc1)c1ccccc1 | inactive | Non-toxic | Non-toxic |  |  | 
CC(=O)NC1CCN(S(=O)(=O)c2ccc(F)cc2)CC1 [SAPUNIFIRAM] |  | Non-toxic | Non-toxic | 0.1 mg/kg | 0.01 mg/kg | Activity [20]: 126.8 s; Activity [21]: 19.1 s; Activity [18]: 90.6 s; Activity [19]: 14.5 s
CCC(=O)N[C@H]1CC[C@H](NC(=O)c2ccccc2)CC1 | inactive | Non-toxic | Non-toxic |  |  | 
CCC(=O)N[C@H]1CC[C@H](NS(=O)(=O)c2ccc(F)cc2)CC1 |  | Non-toxic | Non-toxic | 0.1 mg/kg | 1 mg/kg | Activity [20]: 56.3 s; Activity [21]: 16.9 s; Activity [12]: 16.4 s; Activity [13]: 17.5 s
CC(=O)Nc1ccc(NS(=O)(=O)C(C)C)cc1 | inactive | Non-toxic | Non-toxic |  |  | 
CCC(=O)N[C@H]1CC[C@H](NC(=O)CC)CC1 | inactive | Non-toxic | Non-toxic |  |  | 
CC(=O)N1CCN(C(=O)c2ccccc2)CC1 |  | Non-toxic | Non-toxic |  | 10 mg/kg | Activity [16]: 119 s; Activity [17]: 11.3 s
CC(=O)N[C@H]1CC[C@@H](NS(=O)(=O)c2ccc(F)cc2)CC1 |  | Non-toxic | Non-toxic | 10 mg/kg | 1 mg/kg | Activity [10]: 156.6 s; Activity [11]: 32 s; Activity [12]: 104.5 s; Activity [13]: 19.1 s
CC(C)S(=O)(=O)Nc1ccc(NS(=O)(=O)c2ccc(F)cc2)cc1 |  | Non-toxic | Non-toxic | 10 mg/kg | 1 mg/kg | Activity [10]: 125.2 s; Activity [11]: 21.1 s; Activity [12]: 76.3 s; Activity [13]: 19.1 s
CC(=O)N1CCN2C(=O)c3ccccc3C2C1 (stereo not given) | inactive | Non-toxic | Non-toxic |  |  | 
CCC(=O)Nc1ccc(NS(=O)(=O)C(C)C)cc1 | inactive | Non-toxic | Non-toxic |  |  | 
CC(C)S(=O)(=O)N1CCN2C(=O)c3ccccc3C2C1 (stereo not given) |  | Non-toxic | Non-toxic |  | 1 mg/kg | Activity [12]: 85.5 s; Activity [13]: 16.3 s
CC(C)S(=O)(=O)N(C)c1ccc(N(C)S(=O)(=O)c2ccc(F)cc2)cc1 |  | Non-toxic | Non-toxic | 1 mg/kg | 0.01 mg/kg | Activity [18]: 70.5 s; Activity [19]: 18.8 s; Activity [8]: 30 s; Activity [9]: 158.6 s
CC(C)S(=O)(=O)Nc1ccc(NC(=O)c2ccccc2)cc1 |  | Non-toxic | Non-toxic | 1 mg/kg | 10 mg/kg | Activity [16]: 88.1 s; Activity [17]: 16.8 s; Activity [8]: 22.1 s; Activity [9]: 116.7 s
CC(C)S(=O)(=O)N(C)c1ccc(N(C)C(=O)c2ccccc2)cc1 |  | Non-toxic | Non-toxic | 1 mg/kg | 0.01 mg/kg | Activity [18]: 91.8 s; Activity [19]: 20.7 s; Activity [8]: 19.6 s; Activity [9]: 123.6 s
CC(C)S(=O)(=O)Nc1ccc(N(C)C(=O)c2ccccc2)cc1 |  | Non-toxic | Non-toxic | 0.1 mg/kg | 0.1 mg/kg | Activity [20]: 121 s; Activity [21]: 17.3 s; Activity [5]: 75.9 s; Activity [6]: 21.6 s

Source: ChEMBL document CHEMBL1151695, “Design, synthesis and preliminary pharmacological evaluation of new analogues of DM232 (unifiram) and DM235 (sunifiram) as cognition modulators” (Bioorg Med Chem, 2008)
